From ChEMBL document CHEMBL4825665, “Effective degradation of EGFRL858R+T790M mutant proteins by CRBN-based PROTACs through both proteosome and autophagy/lysosome degradation systems” (Eur J Med Chem, 2021)
Calls of active or inactive are those of the source. No cut-off for these calls is given here.

Legend:
[1] = test system: NCI-H1975; assay: Induction of apoptosis in human NCI-H1975 cells expressing EGFR L858R/T790M mutant assessed as increase in number of apoptotic cells measured after 72 hrs by Annexin-V/FITC staining based flow cytometry method; format: functional, cell-based
In short: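 H1975 cells (8 × 10⁴/well, 12-well plates) treated one day after seeding at graded concentrations for 72 h. Collected, stained with Annexin V-FITC, and apoptosis measured by flow cytometry.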

[2] = test system: Epidermal growth factor receptor (Homo sapiens), P00533 [L858R,T790M]; assay: Inhibition of EGFR L858R/T790M mutant phosphorylation in human NCI-H1975 cells at 1 to 100 nM measured after 16 hrs by Western blot assay; format: cell-based; conditions: dose 1-100 nM
In short: (§1)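 Cells seeded at 1-3X10^5/well and treated one day later with compounds at the concentrations and times given. Lysed in RIPA buffer with protease inhibitors. 15 µg protein run on 8% SDS-PAGE, transferred to nitrocellulose, probed for EGFR or phospho-EGFR, ECL detection. Lung lines kept in RPMI 1640 with 10% fetal calf serum, 37 °C, 5% CO2. DC50 is an estimated value. Repeated more than 3 times.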

[3] = test system: Protein cereblon/Epidermal growth factor receptor (Homo sapiens), P00533+Q96SW2 [L858R,T790M]; assay: Protac activity at CRBN/EGFR L858R/T790M mutant in human NCI-H1975 cells assessed as induction of EGFR degradation at 30 nM measured after 16 hrs by Western blot assay; format: cell-based; in short: as §1
[4] = test system: NCI-H1975; assay: Cell cycle arrest in human NCI-H1975 cells expressing EGFR L858R/T790M mutant assessed as decrease of cell population in S phase at […] measured after 48 hrs by RNaseA/propidium iodide staining based flow cytometry; format: functional; conditions: dose lower 0.03 nM
In short: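 H1975 cells (1 × 10⁵/well, 6-well plates) treated one day after seeding at the indicated concentrations for 48 h. Washed in cold PBS, fixed in cold ethanol at −20 °C for over 24 h, then stained with PI/RNase for 30 min at 37 °C in the dark. Phase distribution measured by flow cytometry.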

[5] = test system: PC-9; assay: Antiproliferative activity against human PC-9 cells assessed as inhibition of cell growth measured after 72 hrs by CCK-8 assay; format: functional, cell-based; conditions: PC-9, 72 h
In short: (§2)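 Cells seeded at 3000 cells/well in 96-well plates and treated with graded compound concentrations one day later for 72 h. CCK-8 was added for 1–4 h and absorbance read at 450 nm. Lung cancer lines were kept in RPMI 1640 with 10% fetal calf serum at 37 °C and 5% CO₂.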

[6] = molecular target: T1, Protein cereblon/Epidermal growth factor receptor (Homo sapiens, UniProt P00533+Q96SW2); assay: Protac activity at CRBN/EGFR in mouse BaF3 cells assessed as induction of EGFR degradation by Western blot assay; format: cell-based
[7] = test system: Protein cereblon/Epidermal growth factor receptor (Homo sapiens), P00533+Q96SW2 [UNDEFINED MUTATION]; assay: Protac activity at CRBN/EGFR exon19 deletion/T790M mutant in human PC-9 cells transfected with BRCA1 assessed as induction of EGFR degradation at 1 to 1000 nM measured after 16 hrs by Western blot assay; format: cell-based; conditions: dose 1-1000 nM; in short: as §1
[8] = test system: HEK-293T; assay: Cytotoxicity against human HEK293T cells assessed as inhibition of cell growth measured after 72 hrs by CCK-8 assay; format: cell-based; in short: as §2
[9] = test system: NCI-H1975; assay: Inhibition of cell invasion in human NCI-H1975 cells expressing EGFR L858R/T790M mutant assessed at 500 nM measured after 42 hrs by transwell assay; format: functional; design: scale not given: the % may be the effect or the level left
In short: (§3)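 GFP-expressing H1975 cells were trypsinised and resuspended in serum-free medium containing compound. Seeded into Matrigel-coated transwell inserts (8 µm pores) above RPMI 1640 full growth medium, at 37 °C and 5% CO₂. Invaded cells imaged by fluorescence microscopy in five random fields per insert and counted. Three independent repeats.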

[10] = test system: NCI-H1975; assay: Antimigratory activity in human NCI-H1975 cells expressing EGFR L858R/T790M mutant at 300 to 500 nM measured after 24 hrs by wound healing assay; format: functional, cell-based; conditions: dose 300-500 nM
In short: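 H1975 cells seeded in 24-well plates, scratched at confluence with a pipette tip 24 h later and washed three times with PBS. Then incubated with degrader at 300 or 500 nM. Six photos per well taken at set time points, and the uncovered wound area quantified.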

[11] = test system: Protein cereblon/Epidermal growth factor receptor (Homo sapiens), P00533+Q96SW2 [L858R,T790M]; assay: Protac activity at CRBN/EGFR L858R/T790M mutant in human NCI-H1975 cells assessed as induction of EGFR degradation at 30 to 500 nM by Western blot assay; format: cell-based; conditions: dose 30-500 nM, time 16-48 hrs, TDE = time-dependent effect
[12] = test system: Protein cereblon/Epidermal growth factor receptor (Homo sapiens), P00533+Q96SW2 [L858R,T790M]; assay: Protac activity at CRBN/EGFR L858R/T790M mutant in human NCI-H1975 cells assessed as induction of EGFR degradation at 300 nM measured after 8 to 72 hrs by Western blot assay relative to control; format: cell-based; conditions: time 8-72 hrs
[13] = test system: Protein cereblon/Epidermal growth factor receptor (Homo sapiens), P00533+Q96SW2 [UNDEFINED MUTATION]; assay: Protac activity at CRBN/EGFR exon19 deletion/T790M mutant in human PC-9 cells transfected with BRCA1 assessed as induction of EGFR degradation at 1 to 1000 nM measured after 48 hrs by Western blot assay; format: cell-based; conditions: dose 1-1000 nM; in short: as §1
[14] = molecular target: T1, Protein cereblon/Epidermal growth factor receptor; assay: Protac activity at CRBN/EGFR in human PB1 cells assessed as induction of EGFR degradation by Western blot assay; format: cell-based
[15] = test system: BJ; assay: Cytotoxicity against human BJ cells assessed as inhibition of cell growth measured after 72 hrs by CCK-8 assay; format: cell-based; in short: as §2
[16] = test system: Protein cereblon/Epidermal growth factor receptor (Homo sapiens), P00533+Q96SW2 [L858R,T790M]; assay: Protac activity at CRBN/EGFR L858R/T790M mutant in human NCI-H1975 cells assessed as increase in ratio of LC3B2 to LC3B1 at 30 to 300 nM preincubated for 2 hrs in presence of Rapamycin and measured after 16 hrs by Western blot assay; format: cell-based; conditions: dose 30-300 nM, time 18.0 hrs
In short: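 H1975 cells in RPMI 1640 with 10% serum. Autophagy was read by Western blot as the LC3B II/LC3B I ratio. Serum-free medium and rapamycin served as autophagy-inducing positive controls, and rapamycin was also combined with degrader. Where pretreatment applied, compounds were added for 2 h before a 16 h PROTAC treatment.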

[17] = test system: NCI-H1975; assay: Inhibition of cell invasion in human NCI-H1975 cells expressing EGFR L858R/T790M mutant assessed at 500 nM measured after 18 hrs by transwell assay; format: functional; design: scale not given: the % may be the effect or the level left; in short: as §3
[18] = molecular target: T1, Protein cereblon/Epidermal growth factor receptor; assay: Protac activity at CRBN/EGFR in human PC-9 cells assessed as induction of EGFR degradation by Western blot assay relative to control; format: cell-based
In short: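 PC9 cells (EGFR Ex19del) seeded at 1–3 × 10⁵/well in 12-well plates and treated the next day with graded degrader concentrations for 48 h. Lysed in RIPA buffer with protease inhibitors, 15 µg protein resolved on 8% SDS-PAGE, and EGFR detected by immunoblot with ECL. DC50 estimated from blots; experiments repeated more than 3 times.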

[19] = test system: Protein cereblon/Epidermal growth factor receptor (Homo sapiens), P00533+Q96SW2 [L858R,T790M]; assay: Protac activity at CRBN/EGFR L858R/T790M mutant in human NCI-H1975 cells assessed as induction of EGFR degradation at 50 nM measured after 16 hrs by Western blot assay; format: cell-based; in short: as §1

Compound	Activity [1]	Activity [2]	Activity [3]	Activity [4]	IC50 [5] [nM]	DC50 [6] [nM]	Activity [7]	IC50 [8] [nM]	Activity [9] [%]	Activity [10]	Activity [11]	Activity [12] [%]	Activity [13]	DC50 [14]	IC50 [15] [nM]	Activity [16]	Activity [17] [%]	%max [18] [%]	Activity [19]
C=CC(=O)Nc1cc2c(Nc3ccc(F)c(Cl)c3)ncnc2cc1OCCCN1CCN(C(=O)CCCCCCNc2cccc3c2C(=O)N(C2CCC(=O)NC2=O)C3=O)CC1 (configuration not stated)	Active	Active	Active	Active	3.94	100	inactive	> 10000	40	Active	Tde	98	inactive	Not Active	> 10000	Active	38	–	–
C=CC(=O)Nc1cc2c(Nc3ccc(F)c(Cl)c3)ncnc2cc1OCCCN1CCN(C(=O)CCCCCNc2cccc3c2C(=O)N(C2CCC(=O)NC2=O)C3=O)CC1 (configuration not stated)	Active	Active	–	Active	2.6	100	inactive	> 10000	–	–	Tde	98	inactive	Not Active	> 10000	Active	–	40	Active
